Reference: ChEMBL document CHEMBL4033799, “Stable and Long-Lasting, Novel Bicyclic Peptide Plasma Kallikrein Inhibitors for the Treatment of Diabetic Macular Edema” (J Med Chem, 2018)
*1 amine or outer side, *2 acyl side, *3 side chain or, on linkers, in order; H or OH if unused. Where a SMILES comes first, the peptide text is derived from it. Bridges are numbered along the chain shown (N, C = ends). Roman numbers before positions name the chains, in order. [ ]: non-standard residue; d: D form. ξ: configuration not given here. X1 = CC(=O)N[C@@H](CSCc1cc(C[*:1])cc(C[*:2])c1)C(=O)O; TBMB = c1c(C[*:1])cc(C[*:3])cc1C[*:2]; hArg = N=C(N)NCCCC[C@H](N)C(=O)O; ξAze = O=C(O)C1CCN1

Key:
Plasma kallikrein [1] = molecular target: Plasma kallikrein (Rattus norvegicus, UniProt P14272); experiment: Inhibition of recombinant Sprague-Dawley rat plasma kallikrein using fluorogenic H-Pro-Phe-Arg-AMC peptide as substrate preincubated for 15 mins followed by substrate addition measured by fluorescence-based assay; settings: read-out: Ki(app)
Chain of Plasma kallikrein (Rattus norvegicus, UniProt P14272) (P14272 20-390 limits assumed): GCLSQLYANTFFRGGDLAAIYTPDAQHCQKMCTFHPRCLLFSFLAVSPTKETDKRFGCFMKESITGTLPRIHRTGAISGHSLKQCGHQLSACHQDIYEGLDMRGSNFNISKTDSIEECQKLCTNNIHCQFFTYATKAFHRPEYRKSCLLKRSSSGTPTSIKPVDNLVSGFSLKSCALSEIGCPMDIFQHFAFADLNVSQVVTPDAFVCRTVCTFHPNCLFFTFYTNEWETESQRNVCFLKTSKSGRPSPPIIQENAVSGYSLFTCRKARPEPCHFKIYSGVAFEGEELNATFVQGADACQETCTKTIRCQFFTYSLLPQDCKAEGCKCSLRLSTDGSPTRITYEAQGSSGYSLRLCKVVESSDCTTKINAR
Chain of Plasma kallikrein (Rattus norvegicus, UniProt P14272) (P14272 391-638 limits assumed): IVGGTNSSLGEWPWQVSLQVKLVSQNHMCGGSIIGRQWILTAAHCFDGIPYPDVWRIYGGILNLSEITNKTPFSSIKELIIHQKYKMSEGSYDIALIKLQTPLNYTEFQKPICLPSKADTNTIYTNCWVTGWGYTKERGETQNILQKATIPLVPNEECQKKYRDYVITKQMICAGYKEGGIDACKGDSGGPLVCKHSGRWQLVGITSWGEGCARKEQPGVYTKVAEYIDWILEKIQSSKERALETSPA

Plasma kallikrein [2] = molecular target: Plasma kallikrein (Homo sapiens, UniProt P03952); experiment: Inhibition of human plasma kallikrein using fluorogenic H-Pro-Phe-Arg-AMC peptide as substrate preincubated for 15 mins followed by substrate addition measured by fluorescence-based assay; settings: read-out: Ki(app)
Chain of Plasma kallikrein (Homo sapiens, UniProt P03952) (P03952 20-390 limits assumed): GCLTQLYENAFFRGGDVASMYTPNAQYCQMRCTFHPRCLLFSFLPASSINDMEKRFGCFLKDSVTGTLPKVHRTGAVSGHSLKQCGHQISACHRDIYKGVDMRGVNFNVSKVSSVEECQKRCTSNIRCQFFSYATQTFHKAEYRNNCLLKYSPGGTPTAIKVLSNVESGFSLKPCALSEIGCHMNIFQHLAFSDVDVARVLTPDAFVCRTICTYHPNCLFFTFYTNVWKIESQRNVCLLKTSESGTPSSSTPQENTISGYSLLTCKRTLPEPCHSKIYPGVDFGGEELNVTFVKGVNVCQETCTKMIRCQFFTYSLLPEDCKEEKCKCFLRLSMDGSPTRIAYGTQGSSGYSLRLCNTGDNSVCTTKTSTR
Chain of Plasma kallikrein (Homo sapiens, UniProt P03952) (P03952 391-638 limits assumed): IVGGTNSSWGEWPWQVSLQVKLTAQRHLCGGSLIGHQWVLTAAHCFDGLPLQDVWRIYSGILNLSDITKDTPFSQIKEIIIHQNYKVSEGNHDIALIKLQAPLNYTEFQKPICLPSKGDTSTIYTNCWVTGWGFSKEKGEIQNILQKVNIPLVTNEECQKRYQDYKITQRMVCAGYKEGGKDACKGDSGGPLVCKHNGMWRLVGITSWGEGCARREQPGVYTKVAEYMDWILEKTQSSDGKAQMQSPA

Plasma [3] = experiment: (§1) Drug level in human plasma treated with (3S,6S,9R,12S,15S,18S,21S,24S,27R)-15-((1H-imidazol-5-yl)methyl)-1-((S)-1-((S)-2-((S)-2-((R)-2-acetamido-3-mercaptopropanamido)-3-hydroxypropanamido)-3-(1H-indol-3-yl)propanoyl)pyrrolidin-2-yl)-18-(3-amino-3-oxopropyl)-21-(carboxymethyl)-6-(3-guanidinopropyl)-12,24-diisobutyl-9,27-bis(mercaptomethyl)-3-methyl-1,4,7,10,13,16,19,22,25-nonaoxo-2,5,8,11,14,17,20,23,26-nonaazaoctacosan-28-oic acid at 50 uM after 18 hrs by MALDI-TOF analysis; format: ADME, cell-free
Method in brief: (§2)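 Peptide from a 1 mM DMSO stock was diluted to 50 μM in citrated mouse, rat or human plasma and incubated at 37 °C for up to 2 days. Samples taken at time points were quenched in 1:1 acetonitrile/methanol and centrifuged. The supernatant was mixed with ammonium bicarbonate in acetonitrile/water, and parent peptide and metabolites were detected by MALDI-TOF.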

Plasma [4] = experiment: as §1, with “rat” for “human”; format: ADME, cell-free; method in brief: as §2
(UniProt A0A8D1M4K5) = experiment: Inhibition of pig plasma kallikrein using fluorogenic H-Pro-Phe-Arg-AMC peptide as substrate preincubated for 15 mins followed by substrate addition measured by fluorescence-based assay; set-up: species or system Sus scrofa; settings: read-out: Ki(app)
[5] = Inhibition of rabbit plasma kallikrein using fluorogenic H-Pro-Phe-Arg-AMC peptide as substrate preincubated for 15 mins followed by substrate addition measured by fluorescence-based assay; set-up: species or system Oryctolagus cuniculus; settings: read-out: Ki(app)
Method in brief: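 Assays ran at 25 °C in 50 mM Tris-HCl, 250 mM NaCl, 1.5 μM BSA, pH 7.5. PKal (nominal 1–2 nM) was preincubated 15 min with serially diluted peptide. […] Human PKal was purified from plasma; rat PKal was made in-house or bought; other species were purified in-house from kaolin-activated plasma.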

[6] = Aqueous solubility of the compound in buffer; format: physicochemical

Compound CC(C)C[C@@H]1NC(=O)[C@H](CC(=O)O)NC(=O)[C@H](CCC(N)=O)NC(=O)[C@H](Cc2cnc[nH]2)NC(=O)[C@H](CC(C)C)NC(=O)[C@@H]2CSCc3cc(cc(c3)CSC[C@@H](C(=O)N[C@@H](C)C(=O)O)NC1=O)CSC[C@H](NC(=O)[C@H](C)N)C(=O)N[C@@H](CO)C(=O)N[C@@H](Cc1c[nH]c3ccccc13)C(=O)N1CCC[C@H]1C(=O)N[C@@H](C)C(=O)N[C@@H](CCCNC(=N)N)C(=O)N2 (H-ACSWPARCLHQDLCA-OH; linker 2-8-14 via TBMB) has a Ki (Plasma kallikrein [1]) of 0.9 nM and a Ki (Plasma kallikrein [2]) of 0.07 nM.
For CC(=O)N[C@@H](CSCc1cc2cc(c1)CSC[C@H](N)C(=O)N[C@@H](CC(C)C)C(=O)N[C@@H](Cc1cnc[nH]1)C(=O)N[C@@H](CCC(N)=O)C(=O)N[C@@H](CC(=O)O)C(=O)N[C@@H](CC(C)C)C(=O)N[C@H](C(=O)O)CSC2)C(=O)N[C@@H](CO)C(=O)O, the Drug metabolism (Plasma [3]) was “Metabolite_Detected”.
For CC(=O)N[C@H]1CSCc2cc3cc(c2)CSC[C@H](NC(=O)[C@H](CCCCNC(=N)N)NC(=O)[C@H](Cc2ccc(O)cc2)NC(=O)C2CCN2C(=O)[C@H](Cc2ccccc2)NC(=O)[C@H](CO)NC1=O)C(=O)N[C@@H](CC(C)C)C(=O)N[C@@H](Cc1cnc[nH]1)C(=O)N[C@@H](CCC(N)=O)C(=O)N[C@@H](CC(=O)O)C(=O)N[C@@H](CC(C)C)C(=O)N[C@H](C(=O)O)CSC3 (stereo partly drawn) (Ac-CSF[ξAze]Y[hArg]CLHQDLC-OH; linker 1-7-13 via TBMB), the Ki (Plasma kallikrein [2]) was 0.21 nM.
Compound CC[C@H](C)[C@@H]1NC(=O)[C@H](CC(=O)O)NC(=O)[C@@H]2CCCN2C(=O)[C@H](Cc2ccc(O)cc2)NC(=O)[C@H](Cc2ccc(O)cc2)NC(=O)[C@H](C(C)C)NC(=O)[C@@H]2CSCc3cc(cc(c3)CSC[C@@H](C(=O)N[C@@H](C)C(=O)O)NC1=O)CSC[C@H](NC(=O)[C@H](C)N)C(=O)N[C@@H](CC(N)=O)C(=O)N[C@@H](CC(N)=O)C(=O)N[C@@H](Cc1ccccc1)C(=O)N1CCC[C@H]1C(=O)N[C@@H](Cc1ccccc1)C(=O)N[C@@H](CCCNC(=N)N)C(=O)N2 (H-ACNNFPFRCVYYPDICA-OH; linker 2-9-16 via TBMB) has a Ki (Plasma kallikrein [2]) of 0.44 nM.
For CC(=O)N[C@H]1CSCc2cc(cc(CSC[C@H](NC(=O)[C@H](CC(C)C)NC(=O)[C@H](CC(=O)O)NC(=O)[C@H](CCC(N)=O)NC(=O)[C@@H](N)Cc3cnc[nH]3)C(=O)O)c2)CSC[C@@H](C(=O)O)NC(=O)[C@H](CCCNC(=N)N)NC(=O)[C@H](C)NC(=O)[C@@H]2CCCN2C(=O)[C@H](Cc2c[nH]c3ccccc23)NC(=O)[C@H](CO)NC1=O (I: Ac-CSWPARC-OH / II: H-HQDLC-OH; linker I:1-I:7-II:5 via TBMB), the Drug metabolism (Plasma [4]) was “Metabolite_Detected”.
For CC(=O)N[C@H]1CSCc2cc3cc(c2)CSC[C@H](NC(=O)[C@H](CCCNC(=N)N)NC(=O)[C@H](Cc2ccc(O)cc2)NC(=O)[C@@H]2CCCN2C(=O)[C@H](Cc2ccccc2)NC(=O)[C@H](CO)NC1=O)C(=O)N[C@@H](CC(C)C)C(=O)N[C@@H](Cc1cnc[nH]1)C(=O)N[C@@H](CCC(N)=O)C(=O)N[C@@H](CC(=O)O)C(=O)N[C@@H](CC(C)C)C(=O)N[C@H](C(=O)O)CSC3 (Ac-CSFPYRCLHQDLC-OH; linker 1-7-13 via TBMB), the Ki ((UniProt A0A8D1M4K5)) was 22 nM, the Ki [5] was 84 nM and the Ki (Plasma kallikrein [1]) was 11 nM. It also gave a Ki (Plasma kallikrein [2]) of 0.39 nM.
In the case of CC(=O)N[C@@H](CSCc1cc2cc(c1)CSC[C@H](N)C(=O)N[C@@H](CC(C)C)C(=O)N[C@@H](Cc1cnc[nH]1)C(=O)N[C@@H](CCC(N)=O)C(=O)N[C@@H](CC(=O)O)C(=O)N[C@@H](CC(C)C)C(=O)N[C@H](C(=O)O)CSC2)C(=O)N[C@@H](CO)C(=O)N[C@@H](Cc1c[nH]c2ccccc12)C(=O)N1CCC[C@H]1C(=O)N[C@@H](C)C(=O)O (I: H-CLHQDLC-OH / II: Ac-CSWPA-OH; linker I:1-I:7-II:1 via TBMB), the Drug metabolism (Plasma [3]) is reported as “Metabolite_Detected”.
CC(=O)N[C@H]1CSCc2cc3cc(c2)CSC[C@H](NC(=O)[C@H](CCCCNC(=N)N)NC(=O)[C@H](C)NC(=O)C2CCN2C(=O)[C@H](Cc2c[nH]c4ccccc24)NC(=O)[C@H](CO)NC1=O)C(=O)N[C@@H](CC(C)C)C(=O)N[C@@H](Cc1cnc[nH]1)C(=O)N[C@@H](CCC(N)=O)C(=O)N[C@@H](CC(=O)O)C(=O)N[C@@H](CC(C)C)C(=O)N[C@H](C(=O)O)CSC3 (stereo partly drawn) (Ac-CSW[ξAze]A[hArg]CLHQDLC-OH; linker 1-7-13 via TBMB) gave a Ki (Plasma kallikrein [2]) of 0.14 nM.
For CC(=O)N[C@H]1CSCc2cc(cc(CSC[C@H](NC(=O)[C@H](CC(C)C)NC(=O)[C@@H](N)CC(=O)O)C(=O)O)c2)CSC[C@@H](C(=O)O)NC(=O)[C@H](CCCNC(=N)N)NC(=O)[C@H](C)NC(=O)[C@@H]2CCCN2C(=O)[C@H](Cc2c[nH]c3ccccc23)NC(=O)[C@H](CO)NC1=O, the Drug metabolism (Plasma [4]) was “Metabolite_Detected”.
With CC[C@H](C)[C@@H]1NC(=O)[C@H](CC(=O)O)NC(=O)[C@@H]2CCCN2C(=O)[C@H](Cc2ccc(O)cc2)NC(=O)[C@H](Cc2ccc(O)cc2)NC(=O)[C@H](C(C)C)NC(=O)[C@@H]2CSCc3cc(cc(c3)CSC[C@@H](C(=O)N[C@@H](C)C(=O)O)NC1=O)CSC[C@H](NC(=O)[C@H](C)N)C(=O)N[C@@H](CO)C(=O)N[C@@H](Cc1ccccc1)C(=O)N1CCC[C@H]1C(=O)N[C@@H](Cc1ccc(O)cc1)C(=O)N[C@@H](CCCNC(=N)N)C(=O)N2 (H-ACSFPYRCVYYPDICA-OH; linker 2-8-15 via TBMB) the solubility [6] was “Insoluble”.
With CC(=O)N[C@@H](CSCc1cc2cc(c1)CSC[C@H](N)C(=O)N[C@@H](CC(C)C)C(=O)N[C@@H](Cc1cnc[nH]1)C(=O)N[C@@H](CCC(N)=O)C(=O)N[C@@H](CC(=O)O)C(=O)N[C@@H](CC(C)C)C(=O)N[C@H](C(=O)O)CSC2)C(=O)O (H-CLHQDLC-OH; linker 1-7 via X1) the Drug metabolism (Plasma [3]) was “Metabolite_Detected”.
In the case of CC(=O)N[C@H]1CSCc2cc(CSC[C@H](NC(=O)[C@H](CC(C)C)NC(=O)[C@@H](N)CC(=O)O)C(=O)O)cc(c2)CSC[C@@H](C(=O)N[C@@H](CC(C)C)C(=O)O)NC(=O)[C@H](CCCNC(=N)N)NC(=O)[C@H](C)NC(=O)[C@@H]2CCCN2C(=O)[C@H](Cc2c[nH]c3ccccc23)NC(=O)[C@H](CO)NC1=O, the Drug metabolism (Plasma [4]) is reported as “Metabolite_Detected”.
CC(=O)N[C@H]1CSCc2cc3cc(c2)CSC[C@H](NC(=O)[C@H](CCCNC(=N)N)NC(=O)[C@H](C)NC(=O)C2CCN2C(=O)[C@H](Cc2c[nH]c4ccccc24)NC(=O)[C@H](CO)NC1=O)C(=O)N[C@@H](CC(C)C)C(=O)N[C@@H](Cc1cnc[nH]1)C(=O)N[C@@H](CCC(N)=O)C(=O)N[C@@H](CC(=O)O)C(=O)N[C@@H](CC(C)C)C(=O)N[C@H](C(=O)O)CSC3 (stereo partly drawn) (Ac-CSW[ξAze]ARCLHQDLC-OH; linker 1-7-13 via TBMB) gave a Ki (Plasma kallikrein [2]) of 0.06 nM.
CC(=O)N[C@H]1CSCc2cc3cc(c2)CSC[C@H](NC(=O)[C@H](CCCNC(=N)N)NC(=O)[C@H](Cc2ccc(O)cc2)NC(=O)[C@@H]2CCCN2C(=O)[C@H](Cc2ccccc2)NC(=O)[C@H](CO)NC1=O)C(=O)N[C@@H](C)CN[C@@H](Cc1cnc[nH]1)C(=O)N[C@@H](CCC(N)=O)C(=O)N[C@@H](CC(=O)O)C(=O)N[C@@H](CC(C)C)C(=O)N[C@H](C(=O)O)CSC3 showed a Ki (Plasma kallikrein [2]) of 1.3 nM.
